Source: ChEMBL document CHEMBL4406880, “Design, synthesis, and bioactivity of dihydropyrimidine derivatives as kinesin spindle protein inhibitors” (Bioorg Med Chem, 2019)

Tests used:
Assay type in all cases: functional
[1] = system: IGROV-1; test: Growth inhibition of human IGROV1 cells assessed as growth percentage at 10 uM incubated for 48 hrs by sulforhodamine B assay relative to control; conditions: IGROV-1, 48 h, read-out: Activity
Method in brief: (§1)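 NCI-60 one-dose screen. Cells in RPMI 1640 with 5% FBS and 2 mM L-glutamine, seeded at 5,000–40,000 cells/well according to doubling time, and preincubated overnight at 37 °C, 5% CO2. A time-zero plate was TCA-fixed at drug addition. Compound from DMSO stock, final 10 µM, 48 h; DMSO vehicle controls. Fixation with TCA, 10% final (16% for suspension cells). SRB stain, Tris solubilization, A515. Result given as % growth versus untreated cells.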

[2] = system: BT-549; test: Growth inhibition of human BT549 cells assessed as growth percentage at 10 uM incubated for 48 hrs by sulforhodamine B assay relative to control; conditions: BT-549, 48 h, read-out: Activity
Method in brief: (§2)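 NCI-60 one-dose screen: cells in RPMI 1640 with 5% FBS and 2 mM L-glutamine, plated at 5,000–40,000 cells/well and preincubated 24 h at 37 °C, 5% CO2. Compound is added from a DMSO stock to a final 10 µM and incubated 48 h. Cells are TCA-fixed and stained with sulforhodamine B, read at 515 nm. Output is % growth versus untreated control, with a time-zero plate.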

[3] = system: 786-0; test: Growth inhibition of human 786-0 cells assessed as growth percentage at 10 uM incubated for 48 hrs by sulforhodamine B assay relative to control; conditions: 786-0, 48 h, read-out: Activity; method in brief: as §2
[4] = system: HOP-62; test: Growth inhibition of human HOP62 cells assessed as growth percentage at 10 uM incubated for 48 hrs by sulforhodamine B assay relative to control; conditions: HOP-62, 48 h, read-out: Activity; method in brief: as §1
[5] = system: M14; test: Growth inhibition of human M14 cells assessed as growth percentage at 10 uM incubated for 48 hrs by sulforhodamine B assay relative to control; conditions: M14, 48 h, read-out: Activity; method in brief: as §1
[6] = system: UO-31; test: Growth inhibition of human UO31 cells assessed as growth percentage at 10 uM incubated for 48 hrs by sulforhodamine B assay relative to control; conditions: UO-31, 48 h, read-out: Activity
Method in brief: (§3)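 NCI-60 single-dose screen. Cells were grown in RPMI 1640 with 5% FBS and 2 mM L-glutamine and plated at 5,000–40,000 cells/well. After an overnight preincubation at 37 °C in 5% CO2, compound was added at a final 10 µM from a DMSO stock, with DMSO/PBS controls. After 48 h, cells were TCA-fixed and stained with 0.4% SRB, and absorbance was read at 515 nm. Growth is given as a percentage of untreated control.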

[7] = system: NCI-H322M; test: Growth inhibition of human NCI-H322M cells assessed as growth percentage at 10 uM incubated for 48 hrs by sulforhodamine B assay relative to control; conditions: read-out: Activity; method in brief: as §1
[8] = system: SNB-19; test: Growth inhibition of human SNB19 cells assessed as growth percentage at 10 uM incubated for 48 hrs by sulforhodamine B assay relative to control; conditions: SNB-19, 48 h, read-out: Activity; method in brief: as §3
[9] = system: ACHN; test: Growth inhibition of human ACHN cells assessed as growth percentage at 10 uM incubated for 48 hrs by sulforhodamine B assay relative to control; conditions: read-out: Activity; method in brief: as §2
[10] = system: MDA-MB-435; test: Growth inhibition of human MDA-MB-435 cells assessed as growth percentage at 10 uM incubated for 48 hrs by sulforhodamine B assay relative to control; conditions: MDA-MB-435, 48 h, read-out: Activity; method in brief: as §1
[11] = system: SF-539; test: Growth inhibition of human SF539 cells assessed as growth percentage at 10 uM incubated for 48 hrs by sulforhodamine B assay relative to control; conditions: SF-539, 48 h, read-out: Activity; method in brief: as §3
[12] = system: MCF7; test: Growth inhibition of human MCF7 cells assessed as growth percentage at 10 uM incubated for 48 hrs by sulforhodamine B assay relative to control; conditions: MCF7, 48 h, read-out: Activity; method in brief: as §1
[13] = system: RPMI-8226; test: Growth inhibition of human RPMI8226 cells assessed as growth percentage at 10 uM incubated for 48 hrs by sulforhodamine B assay relative to control; conditions: RPMI-8226, 48 h, read-out: Activity; method in brief: as §3
[14] = system: PC-3; test: Growth inhibition of human PC3 cells assessed as growth percentage at 10 uM incubated for 48 hrs by sulforhodamine B assay relative to control; conditions: PC-3, 48 h, read-out: Activity; method in brief: as §3
[15] = system: MDA-MB-468; test: Growth inhibition of human MDA-MB-468 cells assessed as growth percentage at 10 uM incubated for 48 hrs by sulforhodamine B assay relative to control; conditions: MDA-MB-468, 48 h, read-out: Activity; method in brief: as §1
[16] = system: MOLT-4; test: Growth inhibition of human MOLT4 cells assessed as growth percentage at 10 uM incubated for 48 hrs by sulforhodamine B assay relative to control; conditions: MOLT-4, 48 h, read-out: Activity; method in brief: as §1
[17] = system: NCI-H460; test: Growth inhibition of human NCI-H460 cells assessed as growth percentage at 10 uM incubated for 48 hrs by sulforhodamine B assay relative to control; conditions: NCI-H460, 48 h, read-out: Activity; method in brief: as §1
[18] = system: T47D; test: Growth inhibition of human T47D cells assessed as growth percentage at 10 uM incubated for 48 hrs by sulforhodamine B assay relative to control; conditions: read-out: Activity; method in brief: as §3
[19] = system: TK-10; test: Growth inhibition of human TK10 cells assessed as growth percentage at 10 uM incubated for 48 hrs by sulforhodamine B assay relative to control; conditions: TK-10, 48 h, read-out: Activity; method in brief: as §3
[20] = system: NCI-H226; test: Growth inhibition of human NCI-H226 cells assessed as growth percentage at 10 uM incubated for 48 hrs by sulforhodamine B assay relative to control; conditions: NCI-H226, 48 h, read-out: Activity; method in brief: as §1
[21] = system: SNB-75; test: Growth inhibition of human SNB75 cells assessed as growth percentage at 10 uM incubated for 48 hrs by sulforhodamine B assay relative to control; conditions: SNB-75, 48 h, read-out: Activity; method in brief: as §3
[22] = system: Hs-578T; test: Growth inhibition of human Hs 578T cells assessed as growth percentage at 10 uM incubated for 48 hrs by sulforhodamine B assay relative to control; conditions: read-out: Activity; method in brief: as §1
[23] = system: NCI-H522; test: Growth inhibition of human NCI-H522 cells assessed as growth percentage at 10 uM incubated for 48 hrs by sulforhodamine B assay relative to control; conditions: NCI-H522, 48 h, read-out: Activity; method in brief: as §1
[24] = system: SK-OV-3; test: Growth inhibition of human SKOV3 cells assessed as growth percentage at 10 uM incubated for 48 hrs by sulforhodamine B assay relative to control; conditions: SK-OV-3, 48 h, read-out: Activity; method in brief: as §3
[25] = system: EKVX; test: Growth inhibition of human EKVX cells assessed as growth percentage at 10 uM incubated for 48 hrs by sulforhodamine B assay relative to control; conditions: read-out: Activity; method in brief: as §2
[26] = system: SR; test: Growth inhibition of human SR cells assessed as growth percentage at 10 uM incubated for 48 hrs by sulforhodamine B assay relative to control; conditions: read-out: Activity; method in brief: as §3
[27] = system: CCRF-CEM; test: Growth inhibition of human CCRF-CEM cells assessed as growth percentage at 10 uM incubated for 48 hrs by sulforhodamine B assay relative to control; conditions: read-out: Activity; method in brief: as §2

| Compound | growth at 10 µM [1] | growth at 10 µM [2] | growth at 10 µM [3] | growth at 10 µM [4] | growth at 10 µM [5] | growth at 10 µM [6] | growth at 10 µM [7] | growth at 10 µM [8] | growth at 10 µM [9] | growth at 10 µM [10] | growth at 10 µM [11] | growth at 10 µM [12] | growth at 10 µM [13] | growth at 10 µM [14] | growth at 10 µM [16] | growth at 10 µM [17] | growth at 10 µM [18] | growth at 10 µM [19] | growth at 10 µM [20] | growth at 10 µM [22] | further results |
| --- | --- | --- | --- | --- | --- | --- | --- | --- | --- | --- | --- | --- | --- | --- | --- | --- | --- | --- | --- | --- | --- |
| COCCOC(=O)C1=C(C)NC(=S)N(C(C)=O)C1c1ccc2c(c1)OCO2 (racemic) | 106% | 103% | 108% | 87.7% | 96.1% | 82% | 101% | 99.3% | 102% | 103% | 97.6% | 102% | 97.7% | 97.8% | 103% | 104% | 86.9% | 102% | 96.6% | 93.7% | growth at 10 µM [15]: 105%; growth at 10 µM [21]: 83%; growth at 10 µM [23]: 91.6%; growth at 10 µM [24]: 97%; growth at 10 µM [25]: 94.1% |
| CC1=C(C(=O)OCc2ccccc2)C(c2ccc3c(c2)OCO3)NC(=S)N1 (racemic) | 97.6% | 103% | 105% | 106% | 102% | 89.2% | 95.1% | 103% | 98.9% | 93.6% | 99.3% | 86.8% | 76.5% | 85.2% | 78.2% | 96.7% | 74% | 105% | 95.8% | 90.2% | growth at 10 µM [26]: 77.2%; growth at 10 µM [27]: 100%; growth at 10 µM [23]: 89.5%; growth at 10 µM [24]: 109%; growth at 10 µM [25]: 97.5% |
| COCCOC(=O)C1=C(C)NC(=S)NC1c1ccc2c(c1)OCO2 (racemic) | 105% | 109% | 107% | 98% | 104% | 87.8% | 101% | 100% | 106% | 104% | 99.2% | 89.6% | 105% | 95.7% | 96.9% | 112% | 94.8% | 104% | 90.2% | 104% | growth at 10 µM [26]: 95.5%; growth at 10 µM [27]: 104%; growth at 10 µM [23]: 94.3%; growth at 10 µM [24]: 103%; growth at 10 µM [25]: 105% |
